# Measurements: ChEMBL document CHEMBL1126267, “A novel synthesis and potent antiinflammatory activity of 4-hydroxy-2(1H)-oxo-1-phenyl-1,8-naphthyridine-3-carboxamides” (1992)
# Columns and labels:
# Type in all cases: functional
# Rattus norvegicus [1] = experiment: Compound was tested for the inhibition of rat reversed passive Arthus pleurisy after peroral administration of 100 mg/kg dose at 2.96 +/- 0.16*10e6 no of cells; details: route oral
# Procedure, shortened: (§1)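 Male Wistar rats (about 250 g) were given compound orally before the antiserum. Under ether anesthesia, 0.2 mL rabbit anti-egg albumin antiserum was injected intrapleurally. After 30 min, egg albumin (15 mg/100 g body weight in 0.1 mL saline) was given iv. Rats were killed 4.5 h later and the thoracic cavity was rinsed with 5 mL saline. Exudate volume and infiltrated cell number were measured, with inhibition % versus controls as mean ± SEM.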
# Rattus norvegicus [2] = experiment: Compound was tested for the inhibition of rat reversed passive Arthus pleurisy after peroral administration of 100 mg/kg dose at 2.96*10e6 no of cells with 3.86*10e6 cells of control; details: route oral; procedure, shortened: as §1
# Rattus norvegicus [3] = experiment: Compound was tested for the inhibition of rat reversed passive Arthus pleurisy after peroral administration of 100 mg/kg dose at 0.28 mL of exudate volume with 0.86 mL of control (injected intrapleurally); details: route oral; procedure, shortened: as §1
# Rattus norvegicus [4] = experiment: Inhibition of Zymosan-induced rat's paw edema(ZPE) after peroral administration of 100 mg/kg dose.; details: route oral
# Procedure, shortened: (§2)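 Male Wistar rats (about 150 g) were dosed orally with compound suspended in 5% arabic gum, 1 h before a subplantar hind-paw injection of 0.1 mL saline. The irritant was 1% zymosan for 33 or 1% λ-carrageenin for 34. Paw volume was measured by plethysmograph before dosing and at 4 h (zymosan) or 3 h (carrageenin). Swelling is relative to initial volume, as mean ± SEM. % inhibition is versus the control group's mean swelling.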
# Rattus norvegicus [5] = experiment: Compound was tested for the inhibition of Zymosan-induced rat's paw edema(ZPE) after peroral administration of 3 mg/kg dose; details: route oral
# Procedure, shortened: (§3)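 Male Wistar rats weighing about 150 g were dosed orally with compound suspended in 5% arabic gum. 1 h later, 1% zymosan in 0.1 mL saline was injected subplantarly into the hind paw. Paw volume was measured by plethysmograph before dosing and 4 h after zymosan, with edema as the volume difference. Inhibition % was derived from mean swelling versus the control group.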
# Rattus norvegicus [6] = experiment: Compound was tested for the inhibition of arachidonic acid-induced rat's paw edema(APE) after peroral administration of 10 mg/kg dose; details: route oral
# Procedure, shortened: (§4)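 Test: arachidonic acid paw edema in male Wistar rats of about 150 g. Oral dosing in 5% arabic gum came 1 h before subplantar injection of 1% arachidonic acid sodium salt in 0.1 mL saline into the hind paw. Plethysmograph paw volume was read before dosing and 1 h post-irritant, and edema = volume difference. % inhibition was taken from mean swelling against controls.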
# Rattus norvegicus [7] = experiment: Compound was tested for the inhibition of rat reversed passive Arthus pleurisy after peroral administration of 10 mg/kg dose at 4.30+/-0.41*10e6 no of cells; details: route oral; procedure, shortened: as §1
# Rattus norvegicus [8] = experiment: Compound was tested for the inhibition of Zymosan-induced rat's paw edema(ZPE) after peroral administration of 10 mg/kg dose; details: po; procedure, shortened: as §3
# Rattus norvegicus [9] = experiment: Compound was tested for the inhibition of Carrageenan rat's paw edema(CPE) after peroral administration of 10 mg/kg dose
# Rattus norvegicus [10] = experiment: Compound was tested for the inhibition of Carrageenan rat's paw edema(CPE) after peroral administration of 3 mg/kg dose; details: route oral
# Rattus norvegicus [11] = experiment: Compound was tested for the inhibition of arachidonic acid-induced rat's paw edema(APE) after peroral administration of 3 mg/kg dose; details: route oral; procedure, shortened: as §4
# Rattus norvegicus [12] = experiment: Compound was tested for the inhibition of arachidonic acid-induced rat's paw edema(APE) after peroral administration of 30 mg/kg dose; details: route oral; procedure, shortened: as §4
# Rattus norvegicus [13] = experiment: Compound was tested for the inhibition of rat reversed passive Arthus pleurisy after peroral administration of 10 mg/kg dose at 0.37+/-0.07 mL of exudate volume (injected intrapleurally); details: route oral; procedure, shortened: as §1
# Rattus norvegicus [14] = experiment: Compound was tested for the inhibition of rat reversed passive Arthus pleurisy after peroral administration of 100 mg/kg dose at 0.28+/-0.06 mL of exudate volume (injected intrapleurally); details: route oral; procedure, shortened: as §1
# Rattus norvegicus [15] = experiment: Compound was tested for the inhibition of rat reversed passive Arthus pleurisy after peroral administration of 25 mg/kg dose at 4.25+/-0.1*10e6 no of cells; details: route oral
# Procedure, shortened: (§5)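 Male Wistar rats (about 250 g) under ether received 0.2 mL rabbit anti-egg-albumin antiserum intrapleurally. Thirty min later they got 15 mg EA/100 g body weight in 0.1 mL saline iv. Compounds were given orally beforehand. Rats were killed 4.5 h after induction and the thoracic cavity rinsed with 5 mL saline. Exudate volume and infiltrated cell count were read as mean ± SE. % inhibition is versus control.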
# Rattus norvegicus [16] = experiment: Compound was tested for the inhibition of rat reversed passive Arthus pleurisy after peroral administration of 25 mg/kg dose at 0.32+/-0.07 mL of exudate volume (injected intrapleurally); details: route oral; procedure, shortened: as §5
# Rattus norvegicus [17] = experiment: Compound was tested for the inhibition of rat reversed passive Arthus pleurisy after peroral administration of 5 mg/kg dose at 0.4+/-0.04 mL of exudate volume (injected intrapleurally); details: route oral; procedure, shortened: as §5
# Rattus norvegicus [18] = experiment: Compound was tested for the inhibition of rat reversed passive Arthus pleurisy after peroral administration of 5 mg/kg dose at 3.54+/-0.06*10e6 no of cells; details: route oral; procedure, shortened: as §5
# Rattus norvegicus [19] = experiment: Antiinflammatory activity on Carrageenan rat's paw edema(CPE) after peroral administration of 10 mg/kg dose with control swelling of 75.8%; details: route oral
# Rattus norvegicus [20] = experiment: Antiinflammatory activity on Carrageenan rat's paw edema(CPE) after peroral administration of 100 mg/kg dose with control swelling of 64.2%; details: route oral
# Rattus norvegicus [21] = experiment: Antiinflammatory activity on Zymosan-induced rat's paw edema(ZPE) after peroral administration of 3 mg/kg dose with control swelling of 68.1%; details: route oral; procedure, shortened: as §3
# Rattus norvegicus [22] = experiment: Compound was tested for the inhibition of arachidonic acid-induced rat's paw edema(APE) after peroral administration of 10 mg/kg dose with control swelling of 51.6%; details: route oral; procedure, shortened: as §4
# Rattus norvegicus [23] = experiment: Compound was tested for the inhibition of arachidonic acid-induced rat's paw edema(APE) after peroral administration of 3 mg/kg dose with control swelling of 51.6%; details: route oral; procedure, shortened: as §4
# Rattus norvegicus [24] = experiment: Compound was tested for the inhibition of arachidonic acid-induced rat's paw edema(APE) after peroral administration of 30 mg/kg dose with control swelling of 51.6%; details: route oral
# Rattus norvegicus [25] = experiment: Antiinflammatory activity on Zymosan-induced rat's paw edema(ZPE) after peroral administration of 30 mg/kg dose with control swelling of 68.1%; details: route oral; procedure, shortened: as §3
# Rattus norvegicus [26] = experiment: Antiinflammatory activity on Zymosan-induced rat's paw edema(ZPE) after peroral administration of 100 mg/kg dose with control swelling of 71.7%; details: route oral; procedure, shortened: as §3
# Rattus norvegicus [27] = experiment: Antiinflammatory activity on Carrageenan rat's paw edema(CPE) after peroral administration of 3 mg/kg dose with control swelling of 75.8%; details: route oral
# Rattus norvegicus [28] = experiment: Antiinflammatory activity on Carrageenan rat's paw edema(CPE) after peroral administration of 30 mg/kg dose with control swelling of 75.8%; details: route oral
# Rattus norvegicus [29] = experiment: Antiinflammatory activity on Zymosan-induced rat's paw edema(ZPE) after peroral administration of 10 mg/kg dose with control swelling of 68.1%; details: route oral; procedure, shortened: as §3
# Rattus norvegicus [30] = experiment: Compound was tested for the inhibition of Zymosan-induced rat's paw edema(ZPE) after peroral administration of 30 mg/kg dose; details: route oral; procedure, shortened: as §3
# Rattus norvegicus [31] = experiment: Inhibition of carrageenan-induced rat's paw edema (CPE) after peroral administration of 100 mg/kg dose.; details: route oral; procedure, shortened: as §2
# Rattus norvegicus [32] = experiment: Compound was tested for the inhibition of rat reversed passive Arthus pleurisy after peroral administration of 100 mg/kg dose at 1.19*10e6 no of cells with 7.4*10e6 cells of control; details: route oral; procedure, shortened: as §1
# Rattus norvegicus [33] = experiment: Compound was tested for the inhibition of rat reversed passive Arthus pleurisy after peroral administration of 100 mg/kg dose at 0.28 mL of exudate volume with 0.82 mL of control (injected intrapleurally); details: route oral; procedure, shortened: as §1
# Rattus norvegicus [34] = experiment: Antiinflammatory activity on Carrageenan rat's paw edema(CPE) after peroral administration of 100 mg/kg dose with control swelling of 71.9%; details: route oral
# Rattus norvegicus [35] = experiment: Antiinflammatory activity on Zymosan-induced rat's paw edema(ZPE) after peroral administration of 100 mg/kg dose with control swelling of 72.9%; details: route oral; procedure, shortened: as §3
smiles,measurement,setting,value
O=C(Nc1cccnc1)c1c(O)c2cccnc2n(-c2ccccc2)c1=O,inhibition in vivo at 100 mg/kg,Rattus norvegicus [1],30.5%
same,inhibition in vivo at 100 mg/kg,Rattus norvegicus [2],30.5%
same,inhibition in vivo at 100 mg/kg,Rattus norvegicus [3],75.3%
same,inhibition in vivo at 100 mg/kg,Rattus norvegicus [4],30.3%
same,inhibition in vivo at 3 mg/kg,Rattus norvegicus [5],21.9%
same,inhibition in vivo at 10 mg/kg,Rattus norvegicus [6],44%
same,inhibition in vivo at 10 mg/kg,Rattus norvegicus [7],41.2%
same,inhibition in vivo at 10 mg/kg,Rattus norvegicus [8],25.4%
same,inhibition in vivo at 10 mg/kg,"Rattus norvegicus [9]; Rattus norvegicus, po",33.8%
same,Inhibition,"Rattus norvegicus [9]; route oral, 10 mg/kg",22.7%
same,inhibition in vivo at 3 mg/kg,Rattus norvegicus [10],20.2%
same,inhibition in vivo at 3 mg/kg,Rattus norvegicus [11],40.9%
same,inhibition in vivo at 30 mg/kg,Rattus norvegicus [12],40.7%
same,inhibition in vivo at 10 mg/kg,Rattus norvegicus [13],55.7%
same,inhibition in vivo at 100 mg/kg,Rattus norvegicus [14],75.3%
same,inhibition in vivo at 25 mg/kg,Rattus norvegicus [15],42.1%
same,inhibition in vivo at 25 mg/kg,Rattus norvegicus [16],62.9%
same,inhibition in vivo at 5 mg/kg,Rattus norvegicus [17],50%
same,inhibition in vivo at 5 mg/kg,Rattus norvegicus [18],33.3%
same,Swelling,Rattus norvegicus [19],58.6%
same,Swelling,Rattus norvegicus [20],44.4%
same,Swelling,Rattus norvegicus [21],53.2%
same,Swelling,Rattus norvegicus [22],28.9%
same,Swelling,Rattus norvegicus [23],30.5%
same,Swelling,Rattus norvegicus [24],30.6%
same,Swelling,Rattus norvegicus [25],38.2%
same,Swelling,Rattus norvegicus [26],50%
same,Swelling,Rattus norvegicus [27],60.5%
same,Swelling,Rattus norvegicus [28],50.2%
same,Swelling,Rattus norvegicus [29],50.8%
same,inhibition in vivo at 30 mg/kg,Rattus norvegicus [30],43.9%
same,inhibition in vivo at 100 mg/kg,Rattus norvegicus [31],30.8%
Cc1cnccc1NC(=O)c1c(O)c2cccnc2n(-c2ccccc2)c1=O,inhibition in vivo at 100 mg/kg,Rattus norvegicus [4],26.9%
same,inhibition in vivo at 100 mg/kg,Rattus norvegicus [32],83.9%
same,inhibition in vivo at 100 mg/kg,Rattus norvegicus [33],65.9%
same,Swelling,Rattus norvegicus [34],64.6%
same,Swelling,Rattus norvegicus [35],53.3%
same,inhibition in vivo at 100 mg/kg,Rattus norvegicus [31],8.8%
